One compound from ChEMBL document CHEMBL4043093, “2-Oxo-3, 4-dihydropyrimido[4, 5-d]pyrimidinyl derivatives as new irreversible pan fibroblast growth factor receptor (FGFR) inhibitors” (Eur J Med Chem, 2017) can be followed below.

Assay [1] concerns the target Fibroblast growth factor receptor 4 (Homo sapiens, UniProt P22455). Briefly: Inhibition of human recombinant His-tagged FGFR4 cytoplasmic domain ([…] residues) expressed in baculovirus using Tyr-4 peptide after 1 hr by FRET-based Z'-Lyte assay.
Assay [2] relates to Tyrosine-protein kinase ABL1 (Homo sapiens), P00519 [Q252H]. In words: Inhibition of human phosphorylated ABL1 Q252H mutant expressed in HEK293 cells assessed as residual activity at 1000 nM after 30 mins by Kinomescan method relative to control. The assay is classed as cell-based. The method, boiled down:
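Single-point screen at a fixed 1 µM, run within a 456-kinase DiscoveRx KINOMEscan panel. Each kinase's read-out is Percent Control, i.e. signal relative to a control without compound. Hits were scored by a Percent Control < 35 cut-off, and an S(35) selectivity score was calculated across the non-mutant kinases.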

Assay [3] addresses Tyrosine-protein kinase ABL1 (Homo sapiens) (UniProt P00519). In words: Inhibition of wild-type human phosphorylated ABL1 (S229 to K512 residues) expressed in HEK293 cells assessed as residual activity at 1000 nM after 30 mins by Kinomescan method relative to control. The assay is classed as cell-based.
The target of assay [4] is Aurora kinase B (Homo sapiens) (UniProt Q96GD4). Briefly: Inhibition of wild-type human partial length AURKB (D25 to A303 residues) expressed in HEK293 cells assessed as residual activity at 1000 nM after 30 mins by Kinomescan method relative to control. The assay is classed as cell-based.
Chain of Aurora kinase B (Homo sapiens) (Q96GD4 whole entry, the tested form may be a part): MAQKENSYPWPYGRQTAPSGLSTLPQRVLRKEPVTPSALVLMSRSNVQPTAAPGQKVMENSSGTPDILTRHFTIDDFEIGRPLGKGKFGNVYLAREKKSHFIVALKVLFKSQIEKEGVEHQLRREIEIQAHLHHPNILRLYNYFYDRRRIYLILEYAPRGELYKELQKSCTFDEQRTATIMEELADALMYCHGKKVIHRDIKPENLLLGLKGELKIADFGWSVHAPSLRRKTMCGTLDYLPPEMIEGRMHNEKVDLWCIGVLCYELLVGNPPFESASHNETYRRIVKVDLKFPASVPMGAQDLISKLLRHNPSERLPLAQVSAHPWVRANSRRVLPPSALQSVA
Assay [5] has as its target Tyrosine-protein kinase receptor UFO (Homo sapiens) (UniProt P30530). Briefly: Inhibition of wild-type human partial length AXL (R497 to Y821 residues) expressed in Escherichia coli BL21 assessed as residual activity at 1000 nM after 30 mins by Kinomescan method relative to control.
The target of assay [6] is Serine/threonine-protein kinase B-raf (Homo sapiens) (UniProt P15056). Briefly: Inhibition of wild-type human partial length BRAF (S429 to E741 residues) expressed in HEK293 cells assessed as residual activity at 1000 nM after 30 mins by Kinomescan method relative to control. The assay is classed as cell-based.
Chain of Serine/threonine-protein kinase B-raf (Homo sapiens) (P15056 whole entry, the tested form may be a part): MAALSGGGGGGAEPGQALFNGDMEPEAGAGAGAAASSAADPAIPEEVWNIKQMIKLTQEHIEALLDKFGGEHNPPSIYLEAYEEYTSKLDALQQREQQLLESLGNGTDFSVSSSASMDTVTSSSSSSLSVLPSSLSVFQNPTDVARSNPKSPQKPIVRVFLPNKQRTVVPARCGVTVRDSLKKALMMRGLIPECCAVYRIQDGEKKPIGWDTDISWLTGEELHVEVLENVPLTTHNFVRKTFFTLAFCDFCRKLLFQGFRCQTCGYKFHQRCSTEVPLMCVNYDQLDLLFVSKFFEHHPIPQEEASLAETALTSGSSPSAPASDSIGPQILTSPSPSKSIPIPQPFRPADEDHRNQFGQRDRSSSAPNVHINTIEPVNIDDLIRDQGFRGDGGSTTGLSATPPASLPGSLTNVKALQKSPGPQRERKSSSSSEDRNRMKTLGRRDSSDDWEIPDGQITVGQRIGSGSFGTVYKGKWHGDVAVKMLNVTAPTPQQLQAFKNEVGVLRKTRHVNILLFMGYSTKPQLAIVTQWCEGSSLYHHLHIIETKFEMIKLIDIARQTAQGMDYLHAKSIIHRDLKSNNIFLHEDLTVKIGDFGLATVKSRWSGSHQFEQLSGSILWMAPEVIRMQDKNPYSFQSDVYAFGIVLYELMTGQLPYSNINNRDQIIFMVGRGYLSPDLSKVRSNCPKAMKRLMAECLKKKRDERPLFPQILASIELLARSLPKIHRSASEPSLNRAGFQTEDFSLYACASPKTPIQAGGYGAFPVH
Assay [7] concerns the target Calcium/calmodulin-dependent protein kinase type II subunit beta (Homo sapiens) (UniProt Q13554). Briefly: Inhibition of wild-type human partial length CAMK2B (M1 to Q380 residues) expressed in Escherichia coli BL21 assessed as residual activity at 1000 nM after 30 mins by Kinomescan method relative to control.
Assay [8] concerns the target Serine/threonine-protein kinase DCLK3 (Homo sapiens) (UniProt Q9C098). Briefly: Inhibition of wild-type human partial length DCAMKL3 (E140 to V628 residues) expressed in Escherichia coli BL21 assessed as residual activity at 1000 nM after 30 mins by Kinomescan method relative to control.
The target in assay [9] is Mitogen-activated protein kinase 7 (Homo sapiens) (UniProt Q13164). In words: Inhibition of wild-type human partial length ERK5 (M1 to A409 residues) expressed in Escherichia coli BL21 assessed as residual activity at 1000 nM after 30 mins by Kinomescan method relative to control.
Chain of Mitogen-activated protein kinase 7 (Homo sapiens) (Q13164 2-816 limits assumed): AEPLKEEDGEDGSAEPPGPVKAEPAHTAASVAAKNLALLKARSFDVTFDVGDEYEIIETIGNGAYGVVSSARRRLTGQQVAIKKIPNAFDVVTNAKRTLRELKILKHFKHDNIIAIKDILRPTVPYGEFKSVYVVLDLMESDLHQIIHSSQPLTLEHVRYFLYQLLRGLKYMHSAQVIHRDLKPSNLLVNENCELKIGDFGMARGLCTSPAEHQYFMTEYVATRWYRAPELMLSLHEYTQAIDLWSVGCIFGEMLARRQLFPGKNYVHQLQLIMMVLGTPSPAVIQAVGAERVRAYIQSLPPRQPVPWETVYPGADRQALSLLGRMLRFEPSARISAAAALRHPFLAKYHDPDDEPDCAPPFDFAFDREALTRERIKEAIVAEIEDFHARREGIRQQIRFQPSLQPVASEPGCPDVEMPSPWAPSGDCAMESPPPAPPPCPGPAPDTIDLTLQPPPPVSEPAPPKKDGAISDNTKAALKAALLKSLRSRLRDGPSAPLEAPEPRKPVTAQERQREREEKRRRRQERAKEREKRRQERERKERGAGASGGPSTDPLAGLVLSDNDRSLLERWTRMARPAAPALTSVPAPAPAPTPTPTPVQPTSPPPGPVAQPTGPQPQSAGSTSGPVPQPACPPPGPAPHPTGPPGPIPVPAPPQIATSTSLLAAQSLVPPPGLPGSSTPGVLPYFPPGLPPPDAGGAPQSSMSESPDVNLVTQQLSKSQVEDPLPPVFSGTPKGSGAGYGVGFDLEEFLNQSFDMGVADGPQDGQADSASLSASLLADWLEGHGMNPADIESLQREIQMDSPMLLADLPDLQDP
In assay [10] the target is Serine/threonine-protein kinase STK11 (Homo sapiens) (UniProt Q15831). Briefly: Inhibition of wild-type human full length LKB1 (M1 to Q433 residues) expressed in Escherichia coli BL21 assessed as residual activity at 1000 nM after 30 mins by Kinomescan method relative to control. The method, boiled down: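 Single-concentration screen at 1 µM across a 456-kinase KINOMEscan panel. The read-out is Percent Control for each kinase.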

Assay [11] has as its target Mitogen-activated protein kinase kinase kinase 1 (Homo sapiens) (UniProt Q13233). Briefly: Inhibition of wild-type human partial length MAP3K1 (L1202 to W1512 residues) expressed in HEK293 cells assessed as residual activity at 1000 nM after 30 mins by Kinomescan method relative to control. In kind it is cell-based.
In assay [12] the target is Serine/threonine-protein kinase MARK1 (Homo sapiens) (UniProt Q9P0L2). In words: Inhibition of wild-type human partial length MARK1 (Q30 to T341 residues) expressed in Escherichia coli BL21 assessed as residual activity at 1000 nM after 30 mins by Kinomescan method relative to control.
Chain of Serine/threonine-protein kinase MARK1 (Homo sapiens) (Q9P0L2 whole entry, looked up, the tested form may be a part): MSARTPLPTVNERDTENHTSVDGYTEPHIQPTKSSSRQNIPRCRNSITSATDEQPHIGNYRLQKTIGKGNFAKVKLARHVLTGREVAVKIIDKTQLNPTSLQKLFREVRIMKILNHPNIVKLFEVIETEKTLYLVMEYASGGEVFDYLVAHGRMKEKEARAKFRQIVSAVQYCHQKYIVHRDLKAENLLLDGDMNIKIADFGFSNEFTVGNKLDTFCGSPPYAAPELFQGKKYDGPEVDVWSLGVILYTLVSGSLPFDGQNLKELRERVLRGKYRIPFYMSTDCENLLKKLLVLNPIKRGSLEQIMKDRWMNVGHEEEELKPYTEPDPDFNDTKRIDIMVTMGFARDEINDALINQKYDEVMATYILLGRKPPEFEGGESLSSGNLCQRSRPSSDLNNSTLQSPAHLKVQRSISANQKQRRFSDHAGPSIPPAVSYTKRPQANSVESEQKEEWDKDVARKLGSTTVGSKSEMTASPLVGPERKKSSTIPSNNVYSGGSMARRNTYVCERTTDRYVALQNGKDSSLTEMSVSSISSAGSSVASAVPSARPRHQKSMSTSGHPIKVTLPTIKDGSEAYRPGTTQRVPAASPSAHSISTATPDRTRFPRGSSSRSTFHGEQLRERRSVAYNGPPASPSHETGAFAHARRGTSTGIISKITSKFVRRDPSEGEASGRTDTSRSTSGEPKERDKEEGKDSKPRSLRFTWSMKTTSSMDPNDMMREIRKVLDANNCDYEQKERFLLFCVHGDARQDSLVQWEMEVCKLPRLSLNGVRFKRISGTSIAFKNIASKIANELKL
Assay [13] has as its target Microtubule-associated serine/threonine-protein kinase 1 (Homo sapiens) (UniProt Q9Y2H9). Briefly: Inhibition of wild-type human partial length MAST1 (S346 to V730 residues) expressed in HEK293 cells assessed as residual activity at 1000 nM after 30 mins by Kinomescan method relative to control. In kind it is cell-based.
The target in assay [14] is Serine/threonine-protein kinase PAK 2 (Homo sapiens) (UniProt Q13177). Briefly: Inhibition of wild-type human partial length PAK2 (P151 to R525 residues) expressed in Escherichia coli BL21 assessed as residual activity at 1000 nM after 30 mins by Kinomescan method relative to control.
Chain of Serine/threonine-protein kinase PAK 2 (Homo sapiens) (Q13177 whole entry, the tested form may be a part, canonical isoform): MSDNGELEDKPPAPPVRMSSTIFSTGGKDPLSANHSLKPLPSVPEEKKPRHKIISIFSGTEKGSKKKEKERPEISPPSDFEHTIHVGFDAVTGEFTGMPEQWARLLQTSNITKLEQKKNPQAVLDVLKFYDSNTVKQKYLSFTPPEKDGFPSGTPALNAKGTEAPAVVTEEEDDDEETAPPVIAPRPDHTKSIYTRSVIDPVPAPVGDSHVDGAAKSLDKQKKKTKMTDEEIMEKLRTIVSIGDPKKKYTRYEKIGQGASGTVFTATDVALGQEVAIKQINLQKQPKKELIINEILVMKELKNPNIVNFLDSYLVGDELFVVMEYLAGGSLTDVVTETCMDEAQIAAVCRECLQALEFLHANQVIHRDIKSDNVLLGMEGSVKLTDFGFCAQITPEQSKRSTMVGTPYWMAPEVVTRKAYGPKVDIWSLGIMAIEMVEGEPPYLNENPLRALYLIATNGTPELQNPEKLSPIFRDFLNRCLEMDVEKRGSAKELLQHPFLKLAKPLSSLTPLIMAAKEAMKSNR
The test system of assay [15] is Phosphatidylinositol 4,5-bisphosphate 3-kinase catalytic subunit alpha isoform (Homo sapiens), P42336 [C420R]. In words: Inhibition of human partial length PIK3CA C420R mutant (R108 to N1068 residues) expressed in HEK293 cells assessed as residual activity at 1000 nM after 30 mins by Kinomescan method relative to control. The assay is classed as cell-based. The method, boiled down: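 KINOMEscan binding panel of 456 kinases, with the test compound at a single concentration of 1 µM. Read-out is Percent Control.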

For assay [16], the target named is Serine/threonine-protein kinase PLK4 (Homo sapiens) (UniProt O00444). In words: Inhibition of wild-type human partial length PLK4 (M1 to S273 residues) expressed in HEK293 cells assessed as residual activity at 1000 nM after 30 mins by Kinomescan method relative to control. In kind it is cell-based.
In assay [17] the target is cAMP-dependent protein kinase catalytic subunit PRKX (Homo sapiens) (UniProt P51817). Briefly: Inhibition of wild-type human partial length PRKX (M1 to F358 residues) expressed in Escherichia coli BL21 assessed as residual activity at 1000 nM after 30 mins by Kinomescan method relative to control.
For assay [18], the target named is Receptor-interacting serine/threonine-protein kinase 4 (Homo sapiens) (UniProt P57078). Briefly: Inhibition of wild-type human partial length RIPK4 (M1 to V303 residues) expressed in HEK293 cells assessed as residual activity at 1000 nM after 30 mins by Kinomescan method relative to control. The assay is classed as cell-based.
The target of assay [19] is Serine/threonine-protein kinase 36 (Homo sapiens) (UniProt Q9NRP7). In words: Inhibition of wild-type human partial length STK36 (M1 to T271 residues) expressed in Escherichia coli BL21 assessed as residual activity at 1000 nM after 30 mins by Kinomescan method relative to control.
Assay [20] concerns the target Serine/threonine-protein kinase tousled-like 2 (Homo sapiens) (UniProt Q86UE8). In words: Inhibition of wild-type human partial length TLK2 (E424 to N749 residues) expressed in Escherichia coli BL21 assessed as residual activity at 1000 nM after 30 mins by Kinomescan method relative to control.
For assay [21], the target named is Mitogen-activated protein kinase kinase kinase 20 (Homo sapiens) (UniProt Q9NYL2). In words: Inhibition of wild-type human partial length ZAK (M1 to L331 residues) expressed in Escherichia coli BL21 assessed as residual activity at 1000 nM after 30 mins by Kinomescan method relative to control.

Chain of Serine/threonine-protein kinase tousled-like 2 (Homo sapiens) (Q86UE8 whole entry, looked up, the tested form may be a part): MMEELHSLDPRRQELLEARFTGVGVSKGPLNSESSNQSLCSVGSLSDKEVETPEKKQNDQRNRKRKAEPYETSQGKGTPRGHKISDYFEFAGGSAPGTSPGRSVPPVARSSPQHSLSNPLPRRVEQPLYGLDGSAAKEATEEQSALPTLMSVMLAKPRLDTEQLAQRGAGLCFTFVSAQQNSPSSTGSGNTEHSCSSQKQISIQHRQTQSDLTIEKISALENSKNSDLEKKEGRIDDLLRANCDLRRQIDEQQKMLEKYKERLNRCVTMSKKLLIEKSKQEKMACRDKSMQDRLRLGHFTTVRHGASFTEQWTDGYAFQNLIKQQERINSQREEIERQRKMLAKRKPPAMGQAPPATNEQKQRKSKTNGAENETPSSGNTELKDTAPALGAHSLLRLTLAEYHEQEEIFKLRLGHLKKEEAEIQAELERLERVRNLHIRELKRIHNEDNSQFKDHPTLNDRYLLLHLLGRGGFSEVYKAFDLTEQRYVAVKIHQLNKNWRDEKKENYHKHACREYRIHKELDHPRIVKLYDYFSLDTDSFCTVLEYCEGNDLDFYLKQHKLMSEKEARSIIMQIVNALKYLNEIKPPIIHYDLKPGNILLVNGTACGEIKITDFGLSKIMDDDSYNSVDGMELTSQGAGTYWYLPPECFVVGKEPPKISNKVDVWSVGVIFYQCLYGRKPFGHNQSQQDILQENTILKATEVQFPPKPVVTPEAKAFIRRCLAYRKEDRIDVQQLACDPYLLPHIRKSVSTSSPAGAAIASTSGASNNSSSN
Chain of Tyrosine-protein kinase receptor UFO (Homo sapiens) (P30530 whole entry, the tested form may be a part): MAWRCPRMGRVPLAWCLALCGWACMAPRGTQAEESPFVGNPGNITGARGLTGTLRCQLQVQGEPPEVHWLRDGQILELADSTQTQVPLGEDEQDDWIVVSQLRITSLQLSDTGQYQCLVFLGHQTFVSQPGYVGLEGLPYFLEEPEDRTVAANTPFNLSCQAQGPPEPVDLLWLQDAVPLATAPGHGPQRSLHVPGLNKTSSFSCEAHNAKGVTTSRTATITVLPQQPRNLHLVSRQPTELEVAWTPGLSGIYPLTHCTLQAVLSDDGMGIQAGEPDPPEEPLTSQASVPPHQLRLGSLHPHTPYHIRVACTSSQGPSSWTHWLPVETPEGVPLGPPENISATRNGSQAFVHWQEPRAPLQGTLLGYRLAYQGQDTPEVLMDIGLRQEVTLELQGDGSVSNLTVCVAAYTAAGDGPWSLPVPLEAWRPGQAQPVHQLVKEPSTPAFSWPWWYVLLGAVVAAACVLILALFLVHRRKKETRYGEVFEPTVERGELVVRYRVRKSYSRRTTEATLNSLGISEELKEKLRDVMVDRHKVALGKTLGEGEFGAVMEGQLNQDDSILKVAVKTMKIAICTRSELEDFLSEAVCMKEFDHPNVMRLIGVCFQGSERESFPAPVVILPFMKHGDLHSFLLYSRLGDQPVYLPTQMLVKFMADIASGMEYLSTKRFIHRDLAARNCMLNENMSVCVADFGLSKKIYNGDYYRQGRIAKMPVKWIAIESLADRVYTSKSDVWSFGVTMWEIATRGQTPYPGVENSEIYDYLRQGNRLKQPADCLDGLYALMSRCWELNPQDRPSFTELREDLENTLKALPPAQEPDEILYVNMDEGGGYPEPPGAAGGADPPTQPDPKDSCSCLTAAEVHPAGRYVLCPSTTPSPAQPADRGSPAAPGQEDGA

With `COc1cc(OC)c(Cl)c(N2Cc3cnc(Nc4ccc(F)cc4)nc3N(C3CCN(C(=O)/C=C/CN(C)C)CC3)C2=O)c1Cl`, the IC50 in assay [1] came to 78.1 nM. In addition, the Activity in assay [2] worked out at 31%; in assay [3] it was 37%; in assay [4], 95%; in assay [5], 92%; in assay [6], 100%; in assay [7], 100%. In addition, the Activity in assay [8] was 81%; in assay [9], 49%; in assay [10], 100%; in [11] it was 100%; in assay [12], 99%; in [13] it was 90%. Also, the Activity in [14], in assay [15], in assay [16], in assay [17], in assay [18] and in assay [19] was 100% throughout. Also, the Activity in [20] is 96%; in assay [21] it was 98%.

In general, IC50 refers to the point on the concentration scale where inhibition reaches its midpoint.
